Consider two molecules from ChEMBL document CHEMBL1955829, “Synthesis and biological evaluation of 4β-sulphonamido and 4β-[(4'-sulphonamido)benzamide]podophyllotoxins as DNA topoisomerase-IIα and apoptosis inducing agents” (2012).

One assay deals with KB. Put plainly: Growth inhibition of human KB cells after 48 hrs by sulforhodamine B assay. The class given is functional. The procedure, abridged: (§1)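 Cells grown in DMEM with 10% FBS and 2 mM L-glutamine, plated at densities set by doubling time, and held 24 h before dosing. Exposure was 48 h to 0.1, 1, 10 and 100 µM in triplicate wells. Cells fixed with cold TCA (final 10%) 60 min at 4 °C and stained with 0.4% SRB 20 min. Bound dye eluted in 10 mM Tris base and read at 540 nm (690 nm reference). GI50 is the concentration giving 50% reduction in net protein gain versus control; values are the mean of three determinations.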

Assay [1] in a line: Growth inhibition of human DWD cells after 48 hrs by sulforhodamine B assay. In kind it is functional. The procedure, abridged:
as §1

Another assay has as its system A549. Put plainly: Growth inhibition of human A549 cells after 48 hrs by sulforhodamine B assay. In kind it is functional. The settings on record: A549, 48 h. In a few lines:
as §1

The subject of another assay is A2780. Put plainly: Growth inhibition of human A2780 cells after 48 hrs by sulforhodamine B assay. To be noted: A2780, 48 h. The class given is functional. The procedure, abridged: as §1
For assay [2], the system named is COLO 205. Put plainly: Cytotoxicity against human COLO205 cells at 2 uM after 24 hrs by MTT assay. In kind it is functional, cell-based. In a few lines:
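Colo-205 cells plated at 10,000 per well, left overnight, then exposed 24 h at 2, 4 or 8 µM. MTT added for 2 h at 37 °C, formazan dissolved in extraction buffer, and optical density read at 570 nm against untreated cells.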

Assay [3] deals with COLO 205. Put plainly: Cell cycle arrest in human COLO205 cells assessed as accumulation at G0 phase at 4 uM after 24 hrs by FACS analysis (reference value: 4.29%). The class given is functional. The procedure, abridged:
(§2)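 Colo-205 cells seeded at […] per 60 mm dish and treated 24 h at 4 µM; TSA arm used TSA at 4 µM for 12 h. Cells trypsinised, fixed in ice-cold 70% ethanol 30 min at 4 °C, RNase 1 mg/mL 30 min at 37 °C, then propidium iodide/citrate/Triton stain. DNA content of 20,000 events read by flow cytometry; phase percentages from histograms.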

Assay [4] concerns COLO 205. Put plainly: Cell cycle arrest in human COLO205 cells assessed as accumulation at G1 phase at 4 uM after 24 hrs by FACS analysis (reference value: 60.89%). In kind it is functional. The procedure, abridged: as §2
The test system of assay [5] is COLO 205. Put plainly: Cell cycle arrest in human COLO205 cells assessed as accumulation at S phase at 4 uM after 24 hrs by FACS analysis (reference value: 8.91%). The class given is functional. The procedure, abridged:
as §2

Assay [6] relates to COLO 205. Put plainly: Cell cycle arrest in human COLO205 cells assessed as accumulation at G0 phase at 4 uM after 24 hrs by FACS analysis in presence of HDAC inhibitor, trichostatin A (reference value: 4.06%). In kind it is functional. In a few lines:
as §2

The subject of assay [7] is COLO 205. Put plainly: Cell cycle arrest in human COLO205 cells assessed as accumulation at G2/M phase at 4 uM after 24 hrs by FACS analysis in presence of HDAC inhibitor, trichostatin A (reference value: 17.41%). In kind it is functional. The procedure, abridged:
as §2

Assay [8] deals with DNA topoisomerase 2-alpha (Homo sapiens) (UniProt P11388). Put plainly: Inhibition of topoisomerase 2alpha in human in COLO205 cells assessed as induction of single-strand DNA breaks at 4 uM after 24 hrs by comet assay. In kind it is cell-based. To be noted: COLO 205. The procedure, abridged: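 Colo-205 cells treated 24 h at 4 µM. Electrophoresis 20 min at 40 V in 0.5% TBE pH 8. Slides stained with SYBR green 30 min and imaged by fluorescence microscopy at 20×.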

The target in assay [9] is DNA topoisomerase 2-beta (Homo sapiens) (UniProt Q02880). Put plainly: Inhibition of topoisomerase 2beta in human in COLO205 cells assessed as induction of double-strand DNA breaks at 4 uM after 24 hrs by gamma-H2AX staining-based Western blotting analysis. The class given is cell-based. To be noted: COLO 205. The procedure, abridged: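 Colo-205 cells treated 24 h at 4 µM. Double-strand breaks detected with anti-phospho-Ser139 H2AX antibody, both by immunofluorescence staining and by Western blot, with β-actin as loading control.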

In assay [10] the target is DNA topoisomerase 2-alpha (Homo sapiens) (UniProt P11388). Put plainly: Inhibition of topoisomerase 2alpha using pBR322 DNA as substrate at 50 uM after 30 mins by gel electrophoresis. The procedure, abridged: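 Purified topo-IIα enzyme (4 U/µL) incubated with pBR322 plasmid DNA and compound at 50, 25 or 10 µM final, in fresh buffer containing ATP, KCl, MgCl2, DTT and Tris pH 8.0. Inhibition of DNA processing assessed on the resulting gel.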

The target in assay [11] is Serine-protein kinase ATM (Homo sapiens) (UniProt Q13315). Put plainly: Induction of ATM activation in human COLO205 cells at 4 uM after 24 hrs by ATM S1981 staining. The settings on record: COLO 205. In kind it is cell-based. The procedure, abridged: (§3)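 Colo-205 cells on coverslips treated 24 h at 4 µM. Fixed in 4% paraformaldehyde, permeabilised with 0.2% Triton X-100, held in methanol overnight at 4 °C, and blocked with 1% BSA. Stained with anti-phospho-ATM (S1981) or anti-phospho-Chk1 (1:100) for 2 h at room temperature, then FITC anti-rabbit secondary for 1 h; DAPI/PI counterstain and confocal imaging.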

Assay [12] deals with T1, Serine/threonine-protein kinase Chk1 (Homo sapiens) (UniProt O14757).
T1 sequence (whole entry): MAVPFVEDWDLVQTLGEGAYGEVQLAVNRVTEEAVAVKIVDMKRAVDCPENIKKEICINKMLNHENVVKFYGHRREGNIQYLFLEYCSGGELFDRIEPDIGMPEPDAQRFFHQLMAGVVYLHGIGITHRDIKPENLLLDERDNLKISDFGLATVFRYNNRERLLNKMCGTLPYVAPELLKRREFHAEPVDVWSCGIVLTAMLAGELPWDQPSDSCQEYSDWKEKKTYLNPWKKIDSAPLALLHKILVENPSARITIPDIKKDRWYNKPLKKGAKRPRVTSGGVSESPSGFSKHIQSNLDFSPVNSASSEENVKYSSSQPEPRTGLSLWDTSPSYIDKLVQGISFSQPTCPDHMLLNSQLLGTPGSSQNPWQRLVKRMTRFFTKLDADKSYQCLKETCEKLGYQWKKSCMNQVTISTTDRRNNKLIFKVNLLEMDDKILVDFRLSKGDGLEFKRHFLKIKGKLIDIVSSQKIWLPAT
Put plainly: Increase in Chk1 phosphorylation at Ser345 in human COLO205 cells after 24 hrs. In kind it is cell-based. The settings on record: COLO 205. In a few lines: as §3

The subject of assay [13] is COLO 205. Put plainly: Induction of apoptosis in human COLO205 cells assessed as up-regulation of p21 at 4 uM after 24 hrs by Western blotting analysis. In kind it is functional, cell-based. The procedure, abridged: (§4)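 Colo-205 cells treated 24 h at 4 µM and lysed in ice-cold RIPA with protease inhibitors and NaF. Protein measured by Bradford; 50 µg per lane run on 12% SDS-PAGE and transferred to PVDF. Membrane blocked 2 h, primary antibody (topo-IIα/β, p21, p16, pro-caspase-3, NF-kB p65) overnight at 4 °C, HRP secondary 1:2000 for 1 h, chemiluminescence detection; β-actin as loading control. Reduced procaspase-3 taken as caspase-3 activation.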

For assay [14], the system named is COLO 205. Put plainly: Induction of apoptosis in human COLO205 cells assessed as up-regulation of p16 at 4 uM after 24 hrs by Western blotting analysis. The class given is functional, cell-based. In a few lines: as §4
The subject of assay [15] is COLO 205. Put plainly: Induction of apoptosis in human COLO205 cells assessed as up-regulation of NF-kappaB at 4 uM after 24 hrs by Western blotting analysis. In kind it is functional, cell-based. The procedure, abridged:
as §4

Active and inactive are the calls of the source. No cut-off for these calls is given here.

DNA topoisomerase 2-alpha (Homo sapiens), sequence (P11388 whole entry): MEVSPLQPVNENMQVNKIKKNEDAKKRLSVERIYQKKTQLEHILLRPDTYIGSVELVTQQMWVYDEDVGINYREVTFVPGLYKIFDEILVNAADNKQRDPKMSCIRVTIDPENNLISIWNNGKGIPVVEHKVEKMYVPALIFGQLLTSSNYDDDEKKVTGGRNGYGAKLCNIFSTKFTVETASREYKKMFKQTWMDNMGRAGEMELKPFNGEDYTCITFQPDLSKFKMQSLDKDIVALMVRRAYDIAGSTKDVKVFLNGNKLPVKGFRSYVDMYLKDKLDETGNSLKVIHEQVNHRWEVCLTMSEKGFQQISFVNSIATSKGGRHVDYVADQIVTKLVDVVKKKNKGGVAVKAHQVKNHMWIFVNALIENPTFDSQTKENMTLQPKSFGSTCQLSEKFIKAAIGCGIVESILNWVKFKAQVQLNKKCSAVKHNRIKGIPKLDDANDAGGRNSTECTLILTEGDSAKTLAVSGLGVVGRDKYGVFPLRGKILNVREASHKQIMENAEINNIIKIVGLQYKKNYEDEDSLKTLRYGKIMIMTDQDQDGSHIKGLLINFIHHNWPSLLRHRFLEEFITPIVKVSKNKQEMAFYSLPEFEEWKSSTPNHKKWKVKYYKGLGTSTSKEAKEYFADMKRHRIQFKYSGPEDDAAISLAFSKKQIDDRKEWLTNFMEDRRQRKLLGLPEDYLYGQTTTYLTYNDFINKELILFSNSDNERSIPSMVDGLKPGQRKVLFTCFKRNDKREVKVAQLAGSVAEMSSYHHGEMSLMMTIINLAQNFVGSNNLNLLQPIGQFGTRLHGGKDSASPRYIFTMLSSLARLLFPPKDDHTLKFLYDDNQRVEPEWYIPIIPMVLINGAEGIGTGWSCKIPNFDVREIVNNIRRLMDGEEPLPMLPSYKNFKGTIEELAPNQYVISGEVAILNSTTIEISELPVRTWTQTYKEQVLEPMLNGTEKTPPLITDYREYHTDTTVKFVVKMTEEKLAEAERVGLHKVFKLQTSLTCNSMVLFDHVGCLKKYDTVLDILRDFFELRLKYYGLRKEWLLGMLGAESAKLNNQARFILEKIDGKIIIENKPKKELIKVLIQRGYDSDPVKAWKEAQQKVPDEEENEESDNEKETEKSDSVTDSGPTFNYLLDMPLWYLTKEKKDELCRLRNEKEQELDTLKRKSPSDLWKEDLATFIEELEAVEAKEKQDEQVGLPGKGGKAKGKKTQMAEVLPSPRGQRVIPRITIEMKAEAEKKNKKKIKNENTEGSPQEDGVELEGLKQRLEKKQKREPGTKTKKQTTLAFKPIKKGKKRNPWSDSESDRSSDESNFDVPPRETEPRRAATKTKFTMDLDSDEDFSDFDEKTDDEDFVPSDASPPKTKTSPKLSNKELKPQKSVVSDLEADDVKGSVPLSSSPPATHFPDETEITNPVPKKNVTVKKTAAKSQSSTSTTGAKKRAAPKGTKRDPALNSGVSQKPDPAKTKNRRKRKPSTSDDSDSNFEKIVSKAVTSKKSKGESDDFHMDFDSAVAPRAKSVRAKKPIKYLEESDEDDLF
DNA topoisomerase 2-beta (Homo sapiens), sequence (Q02880 whole entry): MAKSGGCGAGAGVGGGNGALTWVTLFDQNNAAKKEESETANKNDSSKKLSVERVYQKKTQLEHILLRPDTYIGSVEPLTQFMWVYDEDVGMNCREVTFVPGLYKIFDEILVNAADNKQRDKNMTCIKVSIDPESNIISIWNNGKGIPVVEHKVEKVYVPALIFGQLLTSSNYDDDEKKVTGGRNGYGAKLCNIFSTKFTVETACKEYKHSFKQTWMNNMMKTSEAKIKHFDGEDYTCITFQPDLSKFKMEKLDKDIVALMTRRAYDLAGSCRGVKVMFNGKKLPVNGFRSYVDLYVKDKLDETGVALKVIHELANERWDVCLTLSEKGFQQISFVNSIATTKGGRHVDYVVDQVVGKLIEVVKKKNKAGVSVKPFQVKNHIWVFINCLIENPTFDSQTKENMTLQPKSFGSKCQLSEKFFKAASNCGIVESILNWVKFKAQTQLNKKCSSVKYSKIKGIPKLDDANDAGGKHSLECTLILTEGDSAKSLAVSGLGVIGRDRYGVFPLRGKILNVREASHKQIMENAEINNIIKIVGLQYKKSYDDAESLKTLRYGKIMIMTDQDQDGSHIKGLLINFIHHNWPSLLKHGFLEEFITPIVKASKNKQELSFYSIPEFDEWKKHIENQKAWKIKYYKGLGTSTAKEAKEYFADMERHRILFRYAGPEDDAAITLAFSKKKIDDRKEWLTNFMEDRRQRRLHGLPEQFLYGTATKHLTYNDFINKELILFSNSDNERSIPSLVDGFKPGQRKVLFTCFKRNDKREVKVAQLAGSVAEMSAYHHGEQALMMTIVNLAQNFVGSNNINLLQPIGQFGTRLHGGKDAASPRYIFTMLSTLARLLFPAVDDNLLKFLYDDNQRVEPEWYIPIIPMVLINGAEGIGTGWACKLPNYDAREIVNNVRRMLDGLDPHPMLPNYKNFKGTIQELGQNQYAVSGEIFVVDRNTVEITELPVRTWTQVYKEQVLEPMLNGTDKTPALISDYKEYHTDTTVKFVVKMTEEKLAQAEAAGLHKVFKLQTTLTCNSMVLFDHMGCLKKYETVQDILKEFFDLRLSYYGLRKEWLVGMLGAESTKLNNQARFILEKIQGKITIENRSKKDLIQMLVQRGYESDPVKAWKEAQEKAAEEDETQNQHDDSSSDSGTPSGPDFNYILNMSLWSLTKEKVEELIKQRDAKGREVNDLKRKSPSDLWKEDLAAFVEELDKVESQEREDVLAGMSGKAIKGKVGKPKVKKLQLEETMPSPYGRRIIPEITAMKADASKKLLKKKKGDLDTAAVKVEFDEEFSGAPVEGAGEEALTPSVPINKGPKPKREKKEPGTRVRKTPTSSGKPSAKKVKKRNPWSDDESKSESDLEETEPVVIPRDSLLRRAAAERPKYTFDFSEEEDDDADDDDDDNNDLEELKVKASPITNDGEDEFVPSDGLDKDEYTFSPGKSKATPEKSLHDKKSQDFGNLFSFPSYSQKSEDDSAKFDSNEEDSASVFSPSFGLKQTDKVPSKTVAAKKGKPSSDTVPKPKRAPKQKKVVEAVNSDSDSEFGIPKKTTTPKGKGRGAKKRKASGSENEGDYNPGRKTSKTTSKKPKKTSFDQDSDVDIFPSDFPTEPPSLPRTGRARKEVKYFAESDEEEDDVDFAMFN

As to `COC(=O)c1sccc1S(=O)(=O)N[C@@H]1c2cc3c(cc2[C@@H](c2cc(OC)c(OC)c(OC)c2)[C@H]2C(=O)OC[C@@H]21)OCO3`, the GI50 with KB came out at 0.04 µM; in assay [1], 0.04 µM; in the assay with A549 it was 0.15 µM; with A2780, 0.05 µM. The result (in the assay on COLO 205 [2]; in assay [11]; in assay [12]; with COLO 205 [13]; in the assay on COLO 205 [14]; in the assay on COLO 205 [15]) was Active. The Activity with COLO 205 [3] came out at 23.94%; with COLO 205 [4], 27.43%; in the assay on COLO 205 [6], 57.43%; in the assay on COLO 205 [7] it was 15.7%. Moreover, in the assay on COLO 205 [5], the “Percentage of cells in S phase” value stood at 8.16%. For the same molecule, the inhibition was determined as 60% in assay [8] and 50% in [9]. For the same molecule, in assay [10], the inhibition entry is “Active”.
On to `COc1cc([C@@H]2c3cc4c(cc3[C@@H](O[C@@H]3O[C@@H]5CO[C@@H](C)O[C@H]5[C@H](O)[C@H]3O)[C@H]3COC(=O)[C@H]23)OCO4)cc(OC)c1O` [ETOPOSIDE], for which the GI50 with KB was determined as 0.31 µM; in assay [1], 0.62 µM; in the assay on A549, 3.08 µM; with A2780, 1.31 µM. Moreover, the outcome (with COLO 205 [2]; in [11]; in assay [12]; in the assay with COLO 205 [13]; in the assay with COLO 205 [14]; in the assay on COLO 205 [15]) was Active. In addition, the Activity in the assay with COLO 205 [3] worked out at 5.95%; in the assay on COLO 205 [4], 12.82%; in the assay on COLO 205 [6] it was 56.29%; with COLO 205 [7], 13.28%. Besides, in the assay with COLO 205 [5], the “Percentage of cells in S phase” value worked out at 6.97%. For the same molecule, the inhibition result in [8], in assay [9] and in assay [10] was “Active” throughout.
